# Experimental data: publication PMC5028085 (Drug Design, Development and Therapy, 2016)
# Structures can show the parent of a compound that is named as a salt. Where two headings read alike, the source gives them in different places. Marks after values point to notes of the source that are not given here.
# What was measured:
# [1] = Observed clinical pharmacokinetics after oral sarpogrelate hydrochloride; assay type: in vivo, human
# P-gp = P-gp (Homo sapiens, UniProt P08183); assay type: cell-based; details: for Permeability Papp,AB of loperamide / Permeability Papp,BA of loperamide / Inhibition (%): MDCK-II-P-gp; for Permeability Papp,AB of loperamide / Permeability Papp,BA of loperamide: loperamide 10 μM, mean ± SD (n=3); for Inhibition (%): loperamide transport
# BCRP = biological target: T1, BCRP (Homo sapiens, UniProt Q9UNQ0); assay type: cell-based; details: for Permeability Papp,AB of prazosin / Permeability Papp,BA of prazosin / Inhibition (%): MDCK-II-BCRP; for Permeability Papp,AB of prazosin / Permeability Papp,BA of prazosin: prazosin 10 μM, mean ± SD (n=3); for Inhibition (%): prazosin transport; for inhibition of BCRP-mediated prazosin transport: all tested concentrations up to 10 μM
# T1 sequence (Q9UNQ0 1-655): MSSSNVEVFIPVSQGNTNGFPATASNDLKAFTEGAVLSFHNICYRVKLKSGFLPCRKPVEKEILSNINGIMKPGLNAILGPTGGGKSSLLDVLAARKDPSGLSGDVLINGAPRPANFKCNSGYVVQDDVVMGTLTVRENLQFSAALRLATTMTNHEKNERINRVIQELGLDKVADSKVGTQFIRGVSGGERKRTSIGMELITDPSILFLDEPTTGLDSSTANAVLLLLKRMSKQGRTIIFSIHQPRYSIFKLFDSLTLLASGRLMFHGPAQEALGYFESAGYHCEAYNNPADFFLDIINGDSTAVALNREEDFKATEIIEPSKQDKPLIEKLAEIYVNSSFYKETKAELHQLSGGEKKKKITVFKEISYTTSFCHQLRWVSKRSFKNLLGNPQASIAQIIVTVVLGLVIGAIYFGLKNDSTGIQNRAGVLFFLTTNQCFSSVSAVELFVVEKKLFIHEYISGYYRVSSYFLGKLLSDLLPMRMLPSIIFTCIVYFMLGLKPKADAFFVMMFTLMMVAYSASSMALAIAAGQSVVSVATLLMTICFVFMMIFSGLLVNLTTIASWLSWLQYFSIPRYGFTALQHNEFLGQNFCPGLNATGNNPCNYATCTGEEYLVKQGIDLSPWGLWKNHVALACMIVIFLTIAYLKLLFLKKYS
# [2] = Metabolic stability in pooled human liver microsomes for CLint; assay type: in vitro ADME; details: for microsomal CLint at 400 nM: human, pooled human liver microsomes
# Outline: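 Preincubated 5 min at 37°C, then incubated with 400 nM substrate up to 60–90 min. Run in duplicate, analysed by LC-MS/MS as % remaining vs time 0. t1/2 from initial log-linear slope; CLint = (0.693/t1/2)×(incubation volume/microsomal protein).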
# MDCK-II-P-gp cells = test: MTT cytotoxicity assay in MDCK-II-P-gp cells; assay type: cell-based, canine; details: 1 hour incubation, highest drug concentration tested (10 μM)
# MDCK-II-BCRP cells = test: MTT cytotoxicity assay in MDCK-II-BCRP cells; assay type: cell-based, canine; details: 1 hour incubation, highest drug concentration tested (10 μM)
# CYP2D6 [3] = details: read-out: CYP2D6 Ki; competitive inhibition type, in vitro; cited from earlier work
# [4] = cited from earlier work
# UGT1A4 = details: M-1 glucuronidation; cited from earlier work
# UGT1A9 = details: M-1 glucuronidation; cited from earlier work
# UGT2B7 = details: M-1 glucuronidation; cited from earlier work
# [5] = cited from earlier work; remark: listed apart in the source
# [6] = PBPK input parameters predicted, defaulted, optimized or assumed in Simcyp; parameters: species or system human; details: Assumed from Reference 21
# [7] = MTT cytotoxicity assay in MDCK-II-P-gp cells; assay type: cell-based, canine; details: dog
# [8] = MTT cytotoxicity assay in MDCK-II-BCRP cells; assay type: cell-based, canine; details: dog
# [9] = Metabolic stability of sarpogrelate in human intestinal microsomes; assay type: in vitro ADME; details: sarpogrelate 400 nM, 60-minute incubation; data not shown
# [10] = Metabolic stability of sarpogrelate in human blood; assay type: in vitro ADME; details: sarpogrelate 400 nM, 60-minute incubation; data not shown
# [11] = cited from earlier work; remark: listed apart in the source
# [12] = high solubility and permeability profile; cited from earlier work
# CYP2D6 [13] = details: cited from earlier work
# CYP2D6 [14] = details: single coadministration with sarpogrelate hydrochloride 100 mg; cited from earlier work
# [15] = multiple doses 100 mg tid for 1 day
# [16] = observed, single oral 100 mg sarpogrelate hydrochloride, median (range), ref 20
# [17] = human, MDCK-II-P-gp cell monolayer, probe loperamide (10 µM)
# [18] = human, MDCK-II-BCRP cell monolayer, probe prazosin (10 µM)
# [19] = single oral 100 mg sarpogrelate hydrochloride
# P-gp, sequence (P08183 whole entry): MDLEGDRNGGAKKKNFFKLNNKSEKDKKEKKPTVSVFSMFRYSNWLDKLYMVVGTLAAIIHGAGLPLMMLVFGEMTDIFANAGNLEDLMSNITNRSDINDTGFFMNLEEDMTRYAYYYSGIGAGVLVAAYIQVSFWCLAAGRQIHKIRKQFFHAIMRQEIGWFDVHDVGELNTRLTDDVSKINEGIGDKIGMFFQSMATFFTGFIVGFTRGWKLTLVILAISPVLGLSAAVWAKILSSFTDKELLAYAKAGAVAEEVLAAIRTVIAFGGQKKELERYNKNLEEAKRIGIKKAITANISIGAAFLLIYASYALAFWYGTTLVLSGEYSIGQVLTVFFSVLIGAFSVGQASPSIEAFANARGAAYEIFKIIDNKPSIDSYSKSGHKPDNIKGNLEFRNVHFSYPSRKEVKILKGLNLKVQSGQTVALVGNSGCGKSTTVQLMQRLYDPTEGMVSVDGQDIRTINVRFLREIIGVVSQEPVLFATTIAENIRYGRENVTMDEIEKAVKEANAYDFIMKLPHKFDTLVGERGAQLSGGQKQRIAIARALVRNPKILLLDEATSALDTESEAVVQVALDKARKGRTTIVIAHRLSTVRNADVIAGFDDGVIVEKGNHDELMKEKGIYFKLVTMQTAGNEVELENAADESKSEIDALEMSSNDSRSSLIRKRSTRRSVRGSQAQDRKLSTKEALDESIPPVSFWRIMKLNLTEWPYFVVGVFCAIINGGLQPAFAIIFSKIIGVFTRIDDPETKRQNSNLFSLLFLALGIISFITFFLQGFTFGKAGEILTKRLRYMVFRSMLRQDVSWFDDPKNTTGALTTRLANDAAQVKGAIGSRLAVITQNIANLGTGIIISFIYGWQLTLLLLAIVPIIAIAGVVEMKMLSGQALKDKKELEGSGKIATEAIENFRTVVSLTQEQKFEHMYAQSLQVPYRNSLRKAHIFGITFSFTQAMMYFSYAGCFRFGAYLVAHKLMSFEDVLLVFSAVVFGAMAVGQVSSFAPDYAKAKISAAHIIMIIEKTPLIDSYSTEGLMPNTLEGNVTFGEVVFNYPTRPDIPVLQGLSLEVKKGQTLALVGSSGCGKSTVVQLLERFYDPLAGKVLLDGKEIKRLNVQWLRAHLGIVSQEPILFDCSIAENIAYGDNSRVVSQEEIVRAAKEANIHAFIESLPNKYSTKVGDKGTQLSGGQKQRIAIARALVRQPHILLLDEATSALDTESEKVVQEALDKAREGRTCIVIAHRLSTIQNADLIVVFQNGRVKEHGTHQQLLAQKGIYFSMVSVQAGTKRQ
smiles,measurement,setting,value
"COc1cccc(CCc2ccccc2OC[C@H](O)CN(C)C)c1 (racemic) [M-1, (R,S)-1-{2-[2-(3-methoxyphenyl)ethyl]-phenoxy}-3-(dimethylamino)-2-propanol]",observed ratio of AUC of M-1 to sarpogrelate,"[1]; single oral 100 mg sarpogrelate hydrochloride, observed clinical data",0.139
same,"Permeability Papp,AB of loperamide",P-gp; inhibitor 0.2 µM,0.0894±0.0188 ×10^−6 cm/s
same,"Permeability Papp,BA of loperamide",P-gp; inhibitor 0.2 µM,1.95±0.0443 ×10^−6 cm/s
same,"Permeability Papp,AB of loperamide",P-gp; inhibitor 2 µM,0.0822±0.0192 ×10^−6 cm/s
same,"Permeability Papp,BA of loperamide",P-gp; inhibitor 2 µM,1.84±0.0249 ×10^−6 cm/s
same,"Permeability Papp,AB of loperamide",P-gp; inhibitor 10 µM,0.104±0.0243 ×10^−6 cm/s
same,"Permeability Papp,BA of loperamide",P-gp; inhibitor 10 µM,1.95±0.0403 ×10^−6 cm/s
same,Inhibition (%),P-gp; inhibitor 0.2 µM,2.00%
same,Inhibition (%),P-gp; inhibitor 2 µM,7.82%
same,Inhibition (%),P-gp; inhibitor 10 µM,2.91%
same,inhibition of P-gp-mediated loperamide transport,P-gp; all tested concentrations up to 10 μM,< 10%
same,"Permeability Papp,AB of prazosin",BCRP; inhibitor 0.2 µM,0.891±0.0355 ×10^−6 cm/s
same,"Permeability Papp,BA of prazosin",BCRP; inhibitor 0.2 µM,3.42±0.0237 ×10^−6 cm/s
same,"Permeability Papp,AB of prazosin",BCRP; inhibitor 2 µM,0.813±0.0547 ×10^−6 cm/s
same,"Permeability Papp,BA of prazosin",BCRP; inhibitor 2 µM,3.31±0.0467 ×10^−6 cm/s
same,"Permeability Papp,AB of prazosin",BCRP; inhibitor 10 µM,0.811±0.0111 ×10^−6 cm/s
same,"Permeability Papp,BA of prazosin",BCRP; inhibitor 10 µM,3.32±0.0139 ×10^−6 cm/s
same,Inhibition (%),BCRP; inhibitor 0.2 µM,0.380%
same,Inhibition (%),BCRP; inhibitor 2 µM,0.771%
same,Inhibition (%),BCRP; inhibitor 10 µM,0.381%
same,inhibition of BCRP-mediated prazosin transport,BCRP,did not inhibit
same,Additional CLint in HLM (NADPH generating system),[2]; 400 nM M-1 in HLM with NADPH generating system,150 μL/min/mg protein
same,cell viability (MTT assay),MDCK-II-P-gp cells,> 97%
same,cell viability (MTT assay),MDCK-II-BCRP cells,> 97%
same,Ki,CYP2D6 [3],120 nM
same,observed values of AUC0–24 h (range across studies),[4]; [15],246.2 to 267.2 ng·h/mL
same,Tmax,[4]; [16],1.0 (0.33–1.5) ^a hours
same,CLint by rUGT1A4,UGT1A4,0.63 μL/min/mg protein
same,CLint by rUGT1A9,UGT1A9,1.30 μL/min/mg protein
same,CLint by rUGT2B7,UGT2B7,0.32 μL/min/mg protein
same,fup (fraction unbound in plasma),[5],0.03
"COc1cccc(CCc2ccccc2OCC(CN(C)C)OC(=O)CCC(=O)O)c1 (racemic) [Sarpogrelate, (R,S)-1-{2-[2-(3-methoxyphenyl)ethyl]-phenoxy}-3-(dimethylamino)-2-propyl hydrogen succinate hydrochloride]",CLpo (oral systemic clearance),[1]; Calculated from clinical data,140 L/h
same,inhibition at 1 h,P-gp; [17],< 10%
same,"inhibition at 1 h, 0.2 µM",P-gp; [17],9.18%
same,"inhibition at 1 h, 2 µM",P-gp; [17],9.72%
same,"inhibition at 1 h, 10 µM",P-gp; [17],9.95%
same,inhibition of BCRP-mediated prazosin transport,BCRP,did not inhibit
same,"inhibition at 1 h, 0.2 µM",BCRP; [18],2.69%
same,"inhibition at 1 h, 2 µM",BCRP; [18],9.62%
same,"inhibition at 1 h, 10 µM",BCRP; [18],0.38%
same,microsomal CLint at 400 nM,"[2]; pH 7.4, CLint for M-1 formation (carboxylesterase-mediated CLint), 400 nM sarpogrelate, HLM 0.1 mg/mL, no cofactor",32.6 µL/min/mg
same,microsomal CLint at 400 nM,"[2]; pH 7.5, carboxylesterase and UDPGA-dependent CLint, 400 nM sarpogrelate in HLM with UDPGA",50 ± 7.89 µL/min/mg
same,Lag time,[6],0 h
same,fa (fraction absorbed in the gastrointestinal tract),[6],1.0
same,"viability at 1 h, 10 µM",[7],> 97%
same,"viability at 1 h, 10 µM",[8],> 97%
same,formation of M-1 in human intestinal microsomes,[9],not observed
same,formation of M-1 in human blood,[10],not observed
same,Ki,CYP2D6 [3],1240 nM
same,Tmax,"[4]; humans, 100 mg oral dose",0.889 ± 0.651 h
same,observed values of AUC0–24 h (range across studies),[4]; [15],"1,291–1,773 ng h/mL"
same,observed values of Cmax (range across studies),[4]; [15],466.0 to 781.6 ng/mL
same,Tmax,[4]; [16],0.67 (0.3–1.5) ^a hours
same,Tmax,"[4]; observed, single oral 100 mg sarpogrelate hydrochloride, median (range), ref 22",1.00 (1.0–4.0) ^a hours
same,observed values of AUC (range across studies),[4]; [19],348.3 to 621.5 ng·h/mL
same,observed values of Cmax (range across studies),[4]; [19],343.0 to 635.1 ng/mL
same,unchanged sarpogrelate in urine or feces,"[4]; up to 24 hours after a 100 mg oral dose, humans",no unchanged sarpogrelate was detected
same,Log P,"[11]; PBPK input, reference cell empty, apparently ref www.Chembase.cn",1.12
same,PSA,[11]; ref www.Chembase.cn,85.3
same,plasma protein binding,[5],approximately 95%
same,biopharmaceutics classification system (BCS) class,[12],Class I
"CNCCCN1c2ccccc2CCc2ccccc21 [Desipramine, desipramine]",metabolized fraction by CYP2D6,CYP2D6 [13],0.88
"COc1ccc2c(c1)[C@]13CCCC[C@@H]1[C@H](C2)N(C)CC3 [Dextromethorphan, dextromethorphan]",metabolized fraction by CYP2D6,CYP2D6 [13],0.96
"COCCc1ccc(OCC(O)CNC(C)C)cc1 (stereo not drawn) [Metoprolol, metoprolol]",fold increase of AUCt of metoprolol (observed),CYP2D6 [14],1.53 fold
same,fold increase of Cmax of metoprolol (observed),CYP2D6 [14],1.62 fold
same,metabolized fraction by CYP2D6,CYP2D6 [13],0.83
